Test [1] concerns Mycobacterium tuberculosis. The test is described as follows: Antimycobacterial activity against multi drug-resistant Mycobacterium tuberculosis 565 assessed as bacterial growth inhibition incubated for 6 days by Alamar blue staining based assay. The following applies: Mycobacterium tuberculosis, 565, 144 h; time 6 day. In kind it is functional. The method, boiled down: (§1)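 Strains passaged at 37 °C in 7H9 with OADC, 0.2% glycerol and 0.02% tyloxapol to OD600 0.5–0.7, then diluted to OD600 0.005. Final test range 5 to 0.009 μg/mL. Rifampicin control. Incubated 6 days at 37 °C with 5% CO2. Tween 80 and Alamar Blue then added for 24 h. Absorbance read at 570 nm, normalized to 600 nm.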

In test [2] the test system is Mycobacterium tuberculosis. The test is described as follows: Antimycobacterial activity against multi drug-resistant Mycobacterium tuberculosis 7791 assessed as bacterial growth inhibition incubated for 6 days by Alamar blue staining based assay. In kind it is functional. The following applies: Mycobacterium tuberculosis, 7791, 144 h; time 6 day. The method, boiled down:
as §1

The subject of test [3] is Mycobacterium tuberculosis. As to the kind of experiment: Antibacterial activity against Mycobacterium tuberculosis mc2 6206 harboring mLux plasmid infected in mouse J774.A1 cells assessed as inhibition of bacterial cell viability incubated for 72 hrs by multimode microplate reader analysis. In kind it is functional, organism-based. The following applies: mc2 6206, J774.A1, 72 h. The gist of the method: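 Macrophages at (4–5) × 10^5 cells/mL in DMEM/10% FBS, seeded and left to adhere overnight. Infected at MOI 1:10 with mid-log bacteria for 4 h at 37 °C, 5% CO2. Medium supplemented with pantothenate and leucine, each 50 μg/mL. After PBS washes, compound added at 64 to 0.0004 μg/mL for 72 h. Luminescence read-out. IC50 by nonlinear regression. Triplicate; experiment repeated twice.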

Test [4] has as its system Mycobacterium tuberculosis. The test is described as follows: Antimycobacterial activity against multi drug-resistant Mycobacterium tuberculosis TN800 assessed as bacterial growth inhibition incubated for 6 days by Alamar blue staining based assay. In kind it is functional. The settings on record: TN800, 144 h, time 6 day. The method, boiled down: as §1
A general note: Resazurin is reduced to fluorescent resorufin, in cell work by metabolically active cells.

In brackets after ≈: the same amount, converted by molar mass.

Regarding `C=CC(C)(C)n1cc(C(O)C2NC(=O)[C@H](C(C)C)NC(=O)[C@H](CC(C)C)N(C)C(=O)[C@H](C(C)C)NC(=O)C(C(OC)c3ccccc3)NC(=O)[C@H](C(C)C)NC(=O)C(CC(C)CO)N(C)C2=O)c2ccccc21` (stereo partly specified), the MIC in test [1], in test [2] and in test [4] was 0.08 µg/mL (≈ 0.0788 µM) throughout. In addition, the IC50 (usually the concentration at which inhibition is half-maximal) in test [3] worked out at 0.71 µg/mL (≈ 0.699 µM).

As to `CO[C@@H](c1ccccc1)[C@H]1NC(=O)[C@H](C)NC(=O)[C@@H](CC(C)CO)N(C)C(=O)C(C(O)c2cn(C(C)(C)[C@@H]3CO3)c3ccccc23)NC(=O)[C@@H]([C@H](C)C=C(C)C)NC(=O)[C@@H](CC(C)C)N(C)C(=O)[C@@H](C(C)C)NC1=O` (stereo partly specified), the IC50 in test [3] worked out at 0.48 µg/mL (≈ 0.46 µM).

On to `CO[C@H]1/C=C/O[C@@]2(C)Oc3c(C)c(O)c4c(O)c(c(/C=N/N5CCN(C)CC5)c(O)c4c3C2=O)NC(=O)/C(C)=C\C=C\[C@H](C)[C@H](O)[C@@H](C)[C@@H](O)[C@@H](C)[C@H](OC(C)=O)[C@@H]1C` [RIFAMPIN], for which, in test [3], the concentration for half-maximal inhibition (IC50) amounted to 0.08 µg/mL (≈ 0.0972 µM).

(Values after ChEMBL document CHEMBL5214894, “Biosynthetic Interrogation of Soil Metagenomes Reveals Metamarin, an Uncommon Cyclomarin Congener with Activity against Mycobacterium tuberculosis” (J Nat Prod, 2021).)
